Data: ChEMBL document CHEMBL5696442, “Discovery of type II inhibitors of TGFβ-activated kinase 1 (TAK1) and mitogen-activated protein kinase kinase kinase kinase 2 (MAP4K2)” (J Med Chem, 2015)
Calls of active or inactive are those of the source. No cut-off for these calls is given here.

Tests used:
[1] = target: Mitogen-activated protein kinase kinase kinase kinase 4 (Homo sapiens, UniProt O95819); assay: Inhibition of ZC1/HGK Lys1 labeling site in human Huh-7 cell lysate at 1 uM by KiNativ Profiling analysis relative to control; assay type: subcellular
[2] = target: Ephrin type-A receptor 2 (Homo sapiens, UniProt P29317); assay: Inhibition of EphA2 ACT labeling site in human Huh-7 cell lysate at 1 uM by KiNativ Profiling analysis relative to control; assay type: subcellular
[3] = target: Cyclin-dependent kinase 17 (Homo sapiens) (UniProt Q00537); assay: Inhibition of PCTAIRE2 Lys2 labeling site in human Huh-7 cell lysate at 1 uM by KiNativ Profiling analysis relative to control; assay type: subcellular
[4] = target: T1, Serine/threonine-protein kinase greatwall (Homo sapiens) (UniProt Q96GX5); assay: Inhibition of MASTL ATP labeling site in human Huh-7 cells at 10 uM by KiNativ Profiling analysis relative to control; assay type: cell-based
T1 sequence (whole entry): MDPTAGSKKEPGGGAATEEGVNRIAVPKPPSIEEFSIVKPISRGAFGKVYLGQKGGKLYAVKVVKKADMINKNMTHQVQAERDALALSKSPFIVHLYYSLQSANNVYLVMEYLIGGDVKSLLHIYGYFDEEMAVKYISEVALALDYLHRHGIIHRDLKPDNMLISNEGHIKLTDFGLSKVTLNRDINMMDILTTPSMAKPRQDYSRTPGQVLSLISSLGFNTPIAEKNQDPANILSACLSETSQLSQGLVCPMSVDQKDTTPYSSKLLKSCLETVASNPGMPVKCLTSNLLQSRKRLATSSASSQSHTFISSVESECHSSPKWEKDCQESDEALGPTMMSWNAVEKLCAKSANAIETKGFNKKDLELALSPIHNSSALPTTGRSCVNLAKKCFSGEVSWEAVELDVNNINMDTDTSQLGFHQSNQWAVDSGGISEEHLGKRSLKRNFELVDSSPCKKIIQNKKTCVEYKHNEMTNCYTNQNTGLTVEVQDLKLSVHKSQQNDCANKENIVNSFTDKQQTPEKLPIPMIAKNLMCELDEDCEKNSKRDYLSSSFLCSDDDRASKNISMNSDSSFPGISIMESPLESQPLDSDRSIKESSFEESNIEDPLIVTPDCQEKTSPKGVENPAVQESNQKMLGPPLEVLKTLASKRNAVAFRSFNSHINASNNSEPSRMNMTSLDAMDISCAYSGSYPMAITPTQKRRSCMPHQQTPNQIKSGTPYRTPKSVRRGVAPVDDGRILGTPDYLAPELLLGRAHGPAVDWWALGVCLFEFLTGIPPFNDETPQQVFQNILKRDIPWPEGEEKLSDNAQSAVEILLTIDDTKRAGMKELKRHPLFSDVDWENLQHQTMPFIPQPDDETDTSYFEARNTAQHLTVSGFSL

[5] = test system: Mast/stem cell growth factor receptor Kit (Homo sapiens), P10721 [V559D,V654A]; assay: Inhibition of KIT V559D/V654A double mutant (unknown origin) at 10 uM by Ambit Kinomescan binding assay relative to control
[6] = target: T2, Acylglycerol kinase, mitochondrial (Homo sapiens) (UniProt Q53H12); assay: Inhibition of AGK ATP labeling site in human Huh-7 cells at 10 uM by KiNativ Profiling analysis relative to control; assay type: cell-based
T2 sequence (whole entry): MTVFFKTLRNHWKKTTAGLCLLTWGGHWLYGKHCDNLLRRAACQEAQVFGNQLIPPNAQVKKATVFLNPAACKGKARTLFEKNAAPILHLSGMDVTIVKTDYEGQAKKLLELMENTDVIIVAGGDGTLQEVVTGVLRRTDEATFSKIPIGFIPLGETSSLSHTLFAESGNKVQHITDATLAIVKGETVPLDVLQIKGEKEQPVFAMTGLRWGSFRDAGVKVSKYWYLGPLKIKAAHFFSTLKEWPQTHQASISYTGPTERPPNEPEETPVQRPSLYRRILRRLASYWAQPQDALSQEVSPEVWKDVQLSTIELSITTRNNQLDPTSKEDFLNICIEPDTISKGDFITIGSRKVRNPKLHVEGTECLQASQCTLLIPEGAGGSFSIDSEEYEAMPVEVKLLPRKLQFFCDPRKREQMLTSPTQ

[7] = target: Serine/threonine-protein kinase VRK2 (Homo sapiens) (UniProt Q86Y07); assay: Inhibition of VRK2 Lys2 labeling site in human A-375 cells at 0.05 uM by KiNativ Profiling analysis relative to control; assay type: cell-based
[8] = target: Transient receptor potential cation channel subfamily M member 6 (Homo sapiens) (UniProt Q9BX84); assay: Inhibition of TRPM6 (unknown origin) at 1 uM by Ambit Kinomescan binding assay relative to control
[9] = target: DNA-PK/Ku70/Ku85 (Homo sapiens) (UniProt P78527+P12956+P13010); assay: Inhibition of DNAPK ATP labeling site harbouring KGGSWIQEINVAEK in human A-375 cells at 5 uM by KiNativ Profiling analysis relative to control; assay type: cell-based
Method in brief: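 Live A375 melanoma cells were treated with compound at 0.5 or 5 μM, then lysed. Lysates were labeled with a lysine-reactive ATP or ADP-biotin probe. The read-out was protection of each kinase probe-labeling site from labeling, relative to control.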

[10] = target: T3, Dual specificity mitogen-activated protein kinase kinase 5 (Homo sapiens) (UniProt Q13163); assay: Inhibition of MEK5 (unknown origin) at 1 uM by Ambit Kinomescan binding assay relative to control; values are per cent of control
T3 sequence (whole entry): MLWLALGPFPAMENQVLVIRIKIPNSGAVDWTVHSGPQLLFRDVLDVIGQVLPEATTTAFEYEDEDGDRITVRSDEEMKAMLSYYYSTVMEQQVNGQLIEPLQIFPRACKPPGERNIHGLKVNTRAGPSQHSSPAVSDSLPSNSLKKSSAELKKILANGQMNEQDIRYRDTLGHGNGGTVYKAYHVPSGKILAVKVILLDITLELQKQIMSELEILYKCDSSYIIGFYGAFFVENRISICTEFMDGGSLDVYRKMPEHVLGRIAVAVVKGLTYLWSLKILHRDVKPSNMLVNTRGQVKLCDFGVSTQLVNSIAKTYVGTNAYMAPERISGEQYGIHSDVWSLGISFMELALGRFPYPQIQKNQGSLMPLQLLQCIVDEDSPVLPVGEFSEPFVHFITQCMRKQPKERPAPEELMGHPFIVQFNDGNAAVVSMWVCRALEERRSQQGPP

[11] = target: BMP-2-inducible protein kinase (Homo sapiens) (UniProt Q9NSY1); assay: Inhibition of BIKE (unknown origin) at 1 uM by Ambit Kinomescan binding assay relative to control; values are per cent of control
[12] = target: Wee1-like protein kinase (Homo sapiens) (UniProt P30291); assay: Inhibition of Wee1 Lys2 labeling site in human A-375 cells at 5 uM by KiNativ Profiling analysis relative to control; assay type: cell-based
Sequence of Wee1-like protein kinase (Homo sapiens) (P30291 whole entry, looked up): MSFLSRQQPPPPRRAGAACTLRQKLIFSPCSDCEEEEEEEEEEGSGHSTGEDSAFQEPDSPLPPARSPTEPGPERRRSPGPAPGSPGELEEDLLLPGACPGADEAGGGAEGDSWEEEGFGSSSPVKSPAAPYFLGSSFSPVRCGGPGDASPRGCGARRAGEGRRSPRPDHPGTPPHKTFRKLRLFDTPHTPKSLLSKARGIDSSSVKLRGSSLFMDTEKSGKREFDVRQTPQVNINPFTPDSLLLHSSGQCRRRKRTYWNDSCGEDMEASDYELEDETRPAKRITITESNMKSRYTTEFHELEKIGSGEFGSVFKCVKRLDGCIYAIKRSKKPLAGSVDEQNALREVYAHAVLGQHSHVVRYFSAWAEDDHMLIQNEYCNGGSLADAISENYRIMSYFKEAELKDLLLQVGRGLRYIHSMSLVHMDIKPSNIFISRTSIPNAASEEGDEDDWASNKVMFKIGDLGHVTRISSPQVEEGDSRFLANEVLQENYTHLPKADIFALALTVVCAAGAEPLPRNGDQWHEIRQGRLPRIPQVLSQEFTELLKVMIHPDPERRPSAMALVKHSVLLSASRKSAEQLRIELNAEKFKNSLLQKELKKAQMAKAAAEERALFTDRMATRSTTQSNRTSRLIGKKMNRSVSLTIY

Sequence of BMP-2-inducible protein kinase (Homo sapiens) (Q9NSY1 whole entry, looked up): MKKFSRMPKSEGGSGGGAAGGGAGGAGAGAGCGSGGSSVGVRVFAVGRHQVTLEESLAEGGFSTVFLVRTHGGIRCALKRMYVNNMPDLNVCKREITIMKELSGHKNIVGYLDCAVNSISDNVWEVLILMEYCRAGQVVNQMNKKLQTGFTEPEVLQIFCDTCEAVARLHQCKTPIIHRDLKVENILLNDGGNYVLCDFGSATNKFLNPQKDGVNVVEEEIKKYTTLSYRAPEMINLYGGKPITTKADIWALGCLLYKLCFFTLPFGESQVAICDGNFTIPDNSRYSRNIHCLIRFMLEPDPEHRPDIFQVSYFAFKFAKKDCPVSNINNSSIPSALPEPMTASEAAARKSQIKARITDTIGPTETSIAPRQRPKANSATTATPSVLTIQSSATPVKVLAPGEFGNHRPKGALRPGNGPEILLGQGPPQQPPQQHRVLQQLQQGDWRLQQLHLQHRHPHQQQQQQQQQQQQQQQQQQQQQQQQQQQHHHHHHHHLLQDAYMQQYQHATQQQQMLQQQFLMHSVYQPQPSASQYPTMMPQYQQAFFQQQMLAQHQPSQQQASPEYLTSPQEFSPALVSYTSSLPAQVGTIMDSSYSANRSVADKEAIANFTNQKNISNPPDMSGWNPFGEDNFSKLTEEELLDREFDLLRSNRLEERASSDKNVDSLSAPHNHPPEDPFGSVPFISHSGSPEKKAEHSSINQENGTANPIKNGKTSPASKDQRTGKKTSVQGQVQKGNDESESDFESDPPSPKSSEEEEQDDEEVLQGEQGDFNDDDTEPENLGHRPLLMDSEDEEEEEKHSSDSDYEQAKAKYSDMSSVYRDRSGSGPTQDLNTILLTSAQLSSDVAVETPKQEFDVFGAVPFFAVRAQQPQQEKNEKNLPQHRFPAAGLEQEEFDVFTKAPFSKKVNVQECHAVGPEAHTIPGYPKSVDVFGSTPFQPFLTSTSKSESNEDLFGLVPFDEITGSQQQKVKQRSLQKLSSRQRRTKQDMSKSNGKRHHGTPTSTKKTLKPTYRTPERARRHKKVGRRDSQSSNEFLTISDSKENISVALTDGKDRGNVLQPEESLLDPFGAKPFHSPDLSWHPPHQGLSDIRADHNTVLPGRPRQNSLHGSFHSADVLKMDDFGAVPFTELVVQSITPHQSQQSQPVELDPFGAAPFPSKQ
Sequence of Mitogen-activated protein kinase kinase kinase kinase 4 (O95819 2-1239 limits assumed): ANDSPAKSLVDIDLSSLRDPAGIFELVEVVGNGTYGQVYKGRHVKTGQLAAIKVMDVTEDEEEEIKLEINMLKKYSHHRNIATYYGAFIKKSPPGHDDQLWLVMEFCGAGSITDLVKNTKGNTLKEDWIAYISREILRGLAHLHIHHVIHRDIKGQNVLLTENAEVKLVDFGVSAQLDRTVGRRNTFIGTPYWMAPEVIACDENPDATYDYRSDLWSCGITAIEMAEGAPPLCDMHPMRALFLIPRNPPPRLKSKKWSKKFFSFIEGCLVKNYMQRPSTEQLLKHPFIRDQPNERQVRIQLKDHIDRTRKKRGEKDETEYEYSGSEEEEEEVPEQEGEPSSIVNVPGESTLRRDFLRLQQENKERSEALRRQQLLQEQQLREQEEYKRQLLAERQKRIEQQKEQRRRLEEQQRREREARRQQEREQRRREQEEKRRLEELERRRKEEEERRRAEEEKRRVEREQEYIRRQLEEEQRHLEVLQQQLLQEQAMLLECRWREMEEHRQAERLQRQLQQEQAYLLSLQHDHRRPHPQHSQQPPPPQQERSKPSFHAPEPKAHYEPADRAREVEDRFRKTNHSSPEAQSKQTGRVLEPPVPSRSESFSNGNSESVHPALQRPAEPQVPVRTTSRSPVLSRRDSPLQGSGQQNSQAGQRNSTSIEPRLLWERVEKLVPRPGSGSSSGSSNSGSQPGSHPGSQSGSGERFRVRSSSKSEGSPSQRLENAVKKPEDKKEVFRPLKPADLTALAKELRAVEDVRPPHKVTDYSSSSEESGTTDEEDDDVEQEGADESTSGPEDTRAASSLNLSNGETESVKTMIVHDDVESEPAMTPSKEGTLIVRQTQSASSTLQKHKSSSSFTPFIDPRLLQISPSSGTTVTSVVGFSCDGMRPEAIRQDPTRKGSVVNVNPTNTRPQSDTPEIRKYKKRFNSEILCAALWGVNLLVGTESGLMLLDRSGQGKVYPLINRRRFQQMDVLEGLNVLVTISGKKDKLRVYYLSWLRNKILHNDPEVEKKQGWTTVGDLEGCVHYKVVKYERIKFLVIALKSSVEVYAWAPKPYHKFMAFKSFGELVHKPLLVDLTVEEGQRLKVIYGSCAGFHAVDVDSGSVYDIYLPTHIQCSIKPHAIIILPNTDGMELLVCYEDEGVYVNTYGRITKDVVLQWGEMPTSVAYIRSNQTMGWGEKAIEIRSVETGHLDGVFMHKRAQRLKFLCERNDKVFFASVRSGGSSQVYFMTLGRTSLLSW
Sequence of Transient receptor potential cation channel subfamily M member 6 (Homo sapiens) (Q9BX84 whole entry): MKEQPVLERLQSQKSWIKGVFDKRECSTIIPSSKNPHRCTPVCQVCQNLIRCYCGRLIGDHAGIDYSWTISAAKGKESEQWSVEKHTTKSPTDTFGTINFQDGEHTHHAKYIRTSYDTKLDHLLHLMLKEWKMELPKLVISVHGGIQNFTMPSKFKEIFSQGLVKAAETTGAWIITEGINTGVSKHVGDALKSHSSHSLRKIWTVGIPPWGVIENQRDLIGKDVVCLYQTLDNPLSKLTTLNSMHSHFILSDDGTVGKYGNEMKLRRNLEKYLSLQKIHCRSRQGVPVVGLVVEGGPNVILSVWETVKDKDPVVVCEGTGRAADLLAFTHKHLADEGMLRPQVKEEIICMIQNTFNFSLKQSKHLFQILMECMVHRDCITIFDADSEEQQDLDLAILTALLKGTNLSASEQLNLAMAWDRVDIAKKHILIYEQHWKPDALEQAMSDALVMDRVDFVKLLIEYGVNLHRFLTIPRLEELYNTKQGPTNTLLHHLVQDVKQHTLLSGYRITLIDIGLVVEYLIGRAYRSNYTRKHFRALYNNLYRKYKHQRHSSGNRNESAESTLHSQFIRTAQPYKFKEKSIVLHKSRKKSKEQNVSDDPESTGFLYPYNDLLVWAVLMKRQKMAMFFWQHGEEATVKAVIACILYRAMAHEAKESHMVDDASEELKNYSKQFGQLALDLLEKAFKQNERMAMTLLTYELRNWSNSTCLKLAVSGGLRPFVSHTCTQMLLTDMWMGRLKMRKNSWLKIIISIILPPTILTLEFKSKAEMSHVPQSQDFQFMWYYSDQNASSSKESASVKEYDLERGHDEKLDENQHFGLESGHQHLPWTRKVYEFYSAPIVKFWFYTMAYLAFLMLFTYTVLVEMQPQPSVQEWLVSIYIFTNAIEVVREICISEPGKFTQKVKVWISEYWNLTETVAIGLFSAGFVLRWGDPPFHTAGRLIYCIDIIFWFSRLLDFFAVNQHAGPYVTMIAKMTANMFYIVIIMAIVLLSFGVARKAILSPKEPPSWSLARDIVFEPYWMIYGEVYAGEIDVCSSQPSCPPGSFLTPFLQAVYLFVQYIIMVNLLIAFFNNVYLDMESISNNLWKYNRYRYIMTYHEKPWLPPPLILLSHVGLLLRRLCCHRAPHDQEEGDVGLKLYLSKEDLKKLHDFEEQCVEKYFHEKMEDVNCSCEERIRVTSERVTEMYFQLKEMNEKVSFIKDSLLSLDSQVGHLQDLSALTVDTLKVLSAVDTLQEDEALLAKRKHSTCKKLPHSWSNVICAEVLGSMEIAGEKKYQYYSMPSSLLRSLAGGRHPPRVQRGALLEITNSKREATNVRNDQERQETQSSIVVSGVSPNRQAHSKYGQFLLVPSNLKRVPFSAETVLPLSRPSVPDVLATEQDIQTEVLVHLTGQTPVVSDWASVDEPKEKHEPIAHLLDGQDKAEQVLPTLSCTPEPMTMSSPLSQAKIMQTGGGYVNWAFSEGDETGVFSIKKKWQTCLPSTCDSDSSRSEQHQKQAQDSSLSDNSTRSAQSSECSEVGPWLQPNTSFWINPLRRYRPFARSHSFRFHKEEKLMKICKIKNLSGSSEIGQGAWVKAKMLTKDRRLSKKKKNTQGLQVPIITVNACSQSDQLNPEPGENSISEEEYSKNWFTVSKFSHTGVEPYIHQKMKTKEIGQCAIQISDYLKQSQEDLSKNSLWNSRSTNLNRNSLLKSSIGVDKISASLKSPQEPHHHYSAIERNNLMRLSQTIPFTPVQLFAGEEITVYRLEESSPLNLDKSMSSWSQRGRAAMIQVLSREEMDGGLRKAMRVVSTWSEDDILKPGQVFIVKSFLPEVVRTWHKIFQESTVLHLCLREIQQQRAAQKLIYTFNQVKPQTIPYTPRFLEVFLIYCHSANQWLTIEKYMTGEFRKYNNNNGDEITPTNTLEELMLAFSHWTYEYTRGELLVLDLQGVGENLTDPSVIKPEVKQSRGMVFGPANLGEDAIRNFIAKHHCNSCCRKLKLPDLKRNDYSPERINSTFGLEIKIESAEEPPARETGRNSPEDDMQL

SMILES: CNc1cc(Oc2cc(C(=O)Nc3cc(N4CCN(C)CC4)cc(C(F)(F)F)c3)ccc2C)ncn1
- inhibition [1]: 0.3%
- inhibition [2]: 25.1%
- inhibition [3]: -2.1%

SMILES: CCN1CCN(Cc2ccc(NC(=O)c3ccc(C)c(Oc4ccnc5[nH]ccc45)c3)cc2C(F)(F)F)CC1
- inhibition [4]: 3.9%
- inhibition [5]: 2.7%
- inhibition [6]: inactive

SMILES: CCN1CCN(Cc2ccc(NC(=O)c3ccc(C)c(/C=C/c4cnc5[nH]ccc5c4OC)c3)cc2C(F)(F)F)CC1
- inhibition [7]: 28.7%
- inhibition [8]: 100%
- inhibition [9]: -8.9%
- residual activity [10]: 1.4%
- residual activity [11]: 25%
- inhibition [12]: -0.1%
